Source: ChEMBL document CHEMBL3992522, “Antileishmanial Activity of Pyrazolopyridine Derivatives and Their Potential as an Adjunct Therapy with Miltefosine” (J Med Chem, 2017)
Activity calls are given as the source filed them. No cut-off for these calls is given here.

What was measured:
Assay type in all cases: functional
[1] = system: Leishmania donovani; test: Antileishmanial activity against Leishmania donovani MHOM/IN/80/DD8 promastigote forms harboring luciferase gene at 50 uM after 72 hrs by Steady-Glo reagent based luminescence assay relative to control; conditions: MHOM/IN/80/DD8, 72 h, read-out: GI
Method in brief: (§1)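 Exponential-phase Dd8-Luc promastigotes at 1×10^6/mL in M199 with 10% FBS, 24 °C, given 50 and 25 µM for 72 h. Vehicle 0.1% DMSO. Steady-Glo added 1:1, luminescence (RLU) read. IC50 from four-parameter Hill regression, derived only where inhibition exceeded 90%. Means of at least three independent experiments.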

[2] = system: Leishmania donovani; test: Antileishmanial activity against Leishmania donovani MHOM/IN/80/DD8 amastigote forms harboring luciferase gene infected in mouse J774 cells at 25 uM after 72 hrs by Steady-Glo reagent based luminescence assay relative to control; conditions: for inhibition of growth at 25 µM: MHOM/IN/80/DD8, J774, 72 h, read-out: GI
Method in brief: (§2)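 Stationary-phase luciferase-expressing Dd8 promastigotes infected into J774 macrophages (4×10^4/mL seeded, 24 h, 37 °C, 5% CO2) at 1:8 macrophage:parasite for 24 h. Non-internalised parasites washed off. Compounds added at 50 and 25 µM in RPMI/10% FBS for 72 h. Lysis with Steady-Glo luciferin reagent plus PBS, luminescence read. Inhibition relative to untreated infected controls.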

[3] = system: Leishmania donovani; test: Antileishmanial activity against Leishmania donovani MHOM/IN/80/DD8 amastigote forms harboring luciferase gene infected in mouse J774 cells at 50 uM after 72 hrs by Steady-Glo reagent based luminescence assay relative to control; conditions: for inhibition of growth at 50 µM: MHOM/IN/80/DD8, J774, 72 h, read-out: GI; method in brief: as §2
[4] = system: Leishmania donovani; test: Antileishmanial activity against Leishmania donovani MHOM/IN/80/DD8 promastigote forms harboring luciferase gene at 25 uM after 72 hrs by Steady-Glo reagent based luminescence assay relative to control; conditions: MHOM/IN/80/DD8, 72 h, read-out: GI; method in brief: as §1

SMILES	inhibition of growth at 50 µM [1] [%]	growth inhibition (GI) [2]	growth inhibition (GI) [3]	inhibition of growth at 25 µM [4] [%]	inhibition of growth at 25 µM [2] [%]	inhibition of growth at 50 µM [3] [%]
COc1cc(C2C3=C(CCC3=O)Nc3c2c(-c2c[nH]c4ccccc24)nn3-c2ccc(F)cc2)cc(OC)c1O (configuration not stated)	66.9	inactive	inactive	56.5	–	–
CC1(C)CC(=O)C2=C(C1)Nc1c(c(-c3c[nH]c4ccccc34)nn1-c1ccc(Cl)cc1)C2c1ccc(Cl)cc1 (configuration not stated)	65.4	inactive	inactive	62.5	–	–
COc1ccc(-c2c3c(nc4c2c(-c2c[nH]c5ccccc25)nn4-c2ccc(Cl)cc2)-c2ccccc2C3=O)cc1	33.4	inactive	inactive	27.5	–	–
COc1ccc(OC)c(-c2c3c(nc4c2c(-c2c[nH]c5ccccc25)nn4-c2ccc(Cl)c(Cl)c2)CC(C)(C)CC3=O)c1	51.8	–	–	41.3	24.6	41.3
COc1ccc(OC)c(-c2c3c(nc4c2c(-c2c[nH]c5ccccc25)nn4-c2ccc(F)cc2)CC(C)(C)CC3=O)c1	90.3	–	–	84.1	22.4	27.9
O=C1C2=C(Nc3c(c(-c4c[nH]c5ccccc45)nn3-c3ccc(Cl)cc3)C2c2ccc(Cl)cc2)c2ccccc21 (configuration not stated)	62.4	inactive	inactive	49.1	–	–
COc1ccc(-c2c3c(nc4c2c(-c2c[nH]c5ccccc25)nn4-c2ccc(Cl)c(Cl)c2)CCC3=O)cc1OC	81.1	–	–	52.4	20.8	34.3
CC1(C)CC(=O)c2c(nc3c(c(-c4c[nH]c5ccccc45)nn3-c3ccc(Cl)cc3)c2-c2ccc(Cl)cc2)C1	67.4	inactive	inactive	56.7	–	–
COc1cc(C2C3=C(CCC3=O)Nc3c2c(-c2c[nH]c4ccccc24)nn3-c2ccc(Cl)cc2)cc(OC)c1OC (configuration not stated)	81.2	–	–	78.4	45.2	59.6
COc1ccc(-c2c3c(nc4c2c(-c2c[nH]c5ccccc25)nn4-c2ccc(Cl)cc2)-c2ccccc2C3=O)c(OC)c1OC	63.4	inactive	inactive	52.6	–	–
CC1(C)CC(=O)c2c(nc3c(c(-c4c[nH]c5ccccc45)nn3-c3ccc(F)cc3)c2-c2ccc(Cl)cc2Cl)C1	48.4	inactive	inactive	44.6	–	–
COc1cc(C2C3=C(CCC3=O)Nc3c2c(-c2c[nH]c4ccccc24)nn3-c2ccc(Cl)cc2)cc(OC)c1O (configuration not stated)	89.6	–	–	79.1	25.2	30.7
CC1(C)CC(=O)c2c(nc3c(c(-c4c[nH]c5ccccc45)nn3-c3ccc(F)cc3)c2-c2ccc(Cl)cc2)C1	68.6	inactive	inactive	61.3	–	–
COc1ccc(C2C3=C(Nc4c2c(-c2c[nH]c5ccccc25)nn4-c2ccc(Cl)cc2)c2ccccc2C3=O)c(OC)c1OC (configuration not stated)	67.4	inactive	inactive	64.2	–	–
CC1(C)CC(=O)C2=C(C1)Nc1c(c(-c3c[nH]c4ccccc34)nn1-c1ccc(Cl)cc1)C2c1cccs1 (configuration not stated)	86.5	–	–	82.5	43.8	51.7
COc1cc(-c2c3c(nc4c2c(-c2c[nH]c5ccccc25)nn4-c2ccc(Cl)cc2)-c2ccccc2C3=O)cc(OC)c1OC	41.1	inactive	inactive	28.3	–	–
O=C1C2=C(Nc3c(c(-c4c[nH]c5ccccc45)nn3-c3ccc(Cl)cc3)C2c2cccs2)c2ccccc21 (configuration not stated)	69.2	inactive	inactive	65.3	–	–
COc1ccc(-c2c3c(nc4c2c(-c2c[nH]c5ccccc25)nn4-c2ccc(Cl)cc2)CC(C)(C)CC3=O)c(OC)c1OC	54.3	inactive	inactive	40.2	–	–
CC1(C)CC(=O)c2c(nc3c(c(-c4c[nH]c5ccccc45)nn3-c3ccc(Cl)cc3)c2-c2ccc(Cl)cc2Cl)C1	40.6	inactive	inactive	35.7	–	–
CC1(C)CC(=O)C2=C(C1)Nc1c(c(-c3c[nH]c4ccccc34)nn1-c1ccc(F)cc1)C2c1ccc(Cl)cc1 (configuration not stated)	65.3	inactive	inactive	54.3	–	–
COc1ccc(OC)c(-c2c3c(nc4c2c(-c2c[nH]c5ccccc25)nn4-c2ccc(Cl)cc2)-c2ccccc2C3=O)c1	53.6	inactive	inactive	44.6	–	–
COc1ccc(OC)c(-c2c3c(nc4c2c(-c2c[nH]c5ccccc25)nn4-c2ccc(F)cc2)-c2ccccc2C3=O)c1	58.3	inactive	inactive	49.8	–	–
COc1ccc(OC)c(C2C3=C(CCC3=O)Nc3c2c(-c2c[nH]c4ccccc24)nn3-c2ccc(Cl)cc2)c1 (configuration not stated)	93.2	–	–	85.5	37.3	42.6
COc1cc(-c2c3c(nc4c2c(-c2c[nH]c5ccccc25)nn4-c2ccc(Cl)cc2)CC(C)(C)CC3=O)cc(OC)c1OC	68.6	inactive	inactive	59.1	–	–
COc1ccc(-c2c3c(nc4c2c(-c2c[nH]c5ccccc25)nn4-c2ccc(Cl)c(Cl)c2)CC(C)(C)CC3=O)cc1OC	74.1	inactive	inactive	59.4	–	–
COc1ccc(OC)c(-c2c3c(nc4c2c(-c2c[nH]c5ccccc25)nn4-c2ccc(Cl)cc2)CCC3=O)c1	67.2	inactive	inactive	61.2	–	–
COc1cc(-c2c3c(nc4c2c(-c2c[nH]c5ccccc25)nn4-c2ccc(Cl)cc2)CCC3=O)cc(OC)c1OC	72.3	inactive	inactive	66.8	–	–
COc1ccc(-c2c3c(nc4c2c(-c2c[nH]c5ccccc25)nn4-c2ccc(Cl)cc2)CC(C)(C)CC3=O)cc1	52	inactive	inactive	44.3	–	–
